In publication PMC3921099 (Neurochemical research, 2013):

Key:
α1β3δ receptors = α1β3δ receptors (Rattus norvegicus, UniProt P62813+P63079); assay: Two electrode voltage clamp in Xenopus oocytes, modulation of GABA current; type: cell-based; settings: for stimulation of GABA EC3: 10 μM concentration
Procedure, shortened: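 α1β3δ receptors from rat cRNAs injected at 3:1:5 into Xenopus oocytes, expressed ≥24 h. Two-electrode clamp at −60 mV, room temperature. GABA concentration–response curves (including 1 μM and 1 mM GABA) recorded with and without 10 μM test compound, currents normalised to maximum evoked current. Hill fits. Curves with and without modulator compared by paired Student's t test, P<0.05, n = 4.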

αβδ receptors = assay: Two electrode voltage clamp, DS2 test for incorporation of the delta subunit; type: cell-based, rat; settings: 10 μM DS2 (experiments not shown)
Procedure, shortened: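 Expression of δ checked in every oocyte injected with α, β and δ cRNAs: GABA-induced current tested with addition of 10 μM DS2, under two-electrode voltage clamp at −60 mV, room temperature, in Xenopus Ringer.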

α1β3 receptors [1] = target: T1, α1β3 receptors (Rattus norvegicus, UniProt P62813+P63079); assay: Two electrode voltage clamp in Xenopus oocytes, modulation of GABA EC3 current; type: cell-based
T1 sequence (P62813 28-455): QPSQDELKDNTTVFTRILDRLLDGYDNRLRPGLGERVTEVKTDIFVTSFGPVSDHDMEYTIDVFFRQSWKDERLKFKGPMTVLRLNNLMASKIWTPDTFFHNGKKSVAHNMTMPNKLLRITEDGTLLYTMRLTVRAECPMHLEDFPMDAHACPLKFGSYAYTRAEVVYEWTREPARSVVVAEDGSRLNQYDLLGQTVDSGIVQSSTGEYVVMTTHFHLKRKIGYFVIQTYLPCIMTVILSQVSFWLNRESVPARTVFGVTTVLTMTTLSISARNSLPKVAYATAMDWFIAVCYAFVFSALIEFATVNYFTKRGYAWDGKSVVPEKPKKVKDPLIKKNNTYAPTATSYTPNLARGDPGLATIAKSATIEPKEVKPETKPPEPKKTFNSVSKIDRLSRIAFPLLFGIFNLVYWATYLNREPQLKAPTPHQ
T1 sequence (P63079 26-473): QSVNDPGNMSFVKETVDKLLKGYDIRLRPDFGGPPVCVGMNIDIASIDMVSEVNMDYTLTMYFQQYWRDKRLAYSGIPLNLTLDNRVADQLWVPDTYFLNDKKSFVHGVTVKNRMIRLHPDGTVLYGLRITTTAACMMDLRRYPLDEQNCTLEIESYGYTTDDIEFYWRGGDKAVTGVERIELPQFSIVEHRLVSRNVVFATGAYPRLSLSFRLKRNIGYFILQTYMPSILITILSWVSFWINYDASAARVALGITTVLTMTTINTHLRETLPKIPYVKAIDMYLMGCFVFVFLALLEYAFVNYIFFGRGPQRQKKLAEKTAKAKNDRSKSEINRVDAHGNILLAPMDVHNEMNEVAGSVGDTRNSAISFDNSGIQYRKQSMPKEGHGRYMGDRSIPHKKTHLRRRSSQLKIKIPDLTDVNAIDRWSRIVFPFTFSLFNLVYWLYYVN
Procedure, shortened: (§1)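 Rat α and β3 cRNAs (capped, polyadenylated) injected at 1:1 into Xenopus oocytes, 2.5–4 ng per oocyte, at least 24 h at 18 °C, then defolliculated. Two-electrode voltage clamp at −60 mV, room temperature, in Xenopus Ringer (pH 7.4). GABA titrated to 3–7 % of each oocyte's maximum (EC3). Test compound (0.1 % DMSO final) pre-applied 30 s, then co-applied with GABA until peak. Washout up to 15 min between applications. Responses are % of the GABA control. Mean ± SEM from ≥3 oocytes, ≥2 batches.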

α1β3γ2 receptors [2] = target: T2, α1β3γ2 receptors (Rattus norvegicus, UniProt P62813+P63079); assay: Two electrode voltage clamp in Xenopus oocytes, modulation of GABA EC3 current; type: cell-based; settings: GABA alone
α1β2δ receptors = α1β2δ receptors (Rattus norvegicus, UniProt P62813+P63138); assay: Two electrode voltage clamp in Xenopus oocytes, modulation of GABA EC3 current; type: cell-based
α1β2δ receptors, sequence (P62813 28-455): as the sequence (P62813 28-455) above
α1β2δ receptors, sequence (P63138 25-474 limits assumed): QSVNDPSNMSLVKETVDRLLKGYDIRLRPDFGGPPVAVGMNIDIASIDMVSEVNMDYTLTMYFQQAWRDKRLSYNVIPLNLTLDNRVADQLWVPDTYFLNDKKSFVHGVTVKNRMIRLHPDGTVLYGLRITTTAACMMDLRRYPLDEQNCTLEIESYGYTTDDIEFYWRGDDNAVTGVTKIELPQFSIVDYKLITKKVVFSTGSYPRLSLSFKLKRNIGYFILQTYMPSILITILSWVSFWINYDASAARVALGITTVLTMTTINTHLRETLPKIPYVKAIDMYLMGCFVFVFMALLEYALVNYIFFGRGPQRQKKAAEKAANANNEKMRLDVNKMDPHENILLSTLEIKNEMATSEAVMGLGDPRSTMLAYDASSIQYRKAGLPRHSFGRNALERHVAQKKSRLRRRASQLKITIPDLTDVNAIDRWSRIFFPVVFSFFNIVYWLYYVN
α1β2δ receptors, sequence (P18506 17-449 partner limits assumed): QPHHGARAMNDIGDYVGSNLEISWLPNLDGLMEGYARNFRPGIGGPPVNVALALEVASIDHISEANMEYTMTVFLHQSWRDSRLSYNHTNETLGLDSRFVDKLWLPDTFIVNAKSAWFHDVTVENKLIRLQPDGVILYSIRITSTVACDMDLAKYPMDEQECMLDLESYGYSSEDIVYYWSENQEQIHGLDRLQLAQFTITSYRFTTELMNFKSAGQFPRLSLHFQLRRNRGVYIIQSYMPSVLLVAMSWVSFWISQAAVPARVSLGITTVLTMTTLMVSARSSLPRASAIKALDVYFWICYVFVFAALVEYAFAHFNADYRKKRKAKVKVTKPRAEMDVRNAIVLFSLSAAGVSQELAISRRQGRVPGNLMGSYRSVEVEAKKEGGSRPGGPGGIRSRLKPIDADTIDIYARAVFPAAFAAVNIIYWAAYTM
Procedure, shortened: (§2)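 Oocytes injected with rat α, β and δ cRNAs (3:1:5, 2.5–4 ng total) and held ≥24 h at 18 °C before collagenase defolliculation. Voltage clamped at −60 mV, room temperature, perfused 6 ml/min with Ringer (pH 7.4). GABA EC3 (3–7 % of individual maximum) co-applied with test compound after 30 s pre-application, 0.1 % DMSO final. Concentration–response fit with Hill equation, bottom fixed at 100 %. Mean ± SEM, ≥3 oocytes, ≥2 batches.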

α1β3Q64Cδ receptors = α1β3Q64Cδ receptors (Rattus norvegicus, UniProt P62813+P63079, Q89C); assay: Two electrode voltage clamp, steric hindrance; type: cell-based; settings: 10 μM
Procedure, shortened: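 α1, β3Q64C and δ cRNAs injected at 3:1:5. Defolliculated oocytes were exposed 3 min to freshly prepared 2 mM MTSEA-biotin in Ringer with GABA EC3, rinsed 5 min and used the same day. Untreated oocytes served as comparison. GABA EC3 response to 10 μM test compound measured by two-electrode clamp at −60 mV. Treated and untreated groups compared by unpaired Student's t test, P<0.05.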

α1S204Cβ3Q64C receptors = α1S204Cβ3Q64C receptors (Rattus norvegicus, UniProt P62813+P63079, Q89C/S231C); assay: Two electrode voltage clamp, steric hindrance; type: cell-based
Procedure, shortened: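 Oocytes expressing rat α1S204C with β3Q64C (1:1 cRNA) were defolliculated, then immersed 3 min in freshly made 2 mM MTSEA-biotin in Ringer containing GABA EC3, washed 5 min and recorded the same day. Two-electrode clamp at −60 mV with GABA EC3 plus test compound, compared with untreated oocytes. Mean ± SEM, n = 3–4.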

α6β3γ2 receptors [3] = target: T3, α6β3γ2 receptors (Rattus norvegicus, UniProt P30191+P63079); assay: Two electrode voltage clamp in Xenopus oocytes, modulation of GABA EC3 current; type: cell-based; settings: 10 μM concentration
Procedure, shortened: (§3)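 Rat αxβ3γ2 cRNAs injected into Xenopus oocytes at a 1:1:5 ratio, 2.5–4 ng total, incubated at least 36 h at 18 °C before defolliculation. Two-electrode clamp at −60 mV, room temperature, Ringer pH 7.4. GABA at EC3 (3–7 % of the cell's maximum current). Test compound (0.1 % DMSO) pre-applied 30 s, then co-applied with GABA to peak. Effects are % of GABA EC3 current. Mean ± SEM, ≥3 oocytes from ≥2 batches.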

α4β3γ2 receptors [4] = target: T4, α4β3γ2 receptors (Rattus norvegicus, UniProt P28471+P63079); assay: as above; type: cell-based; settings: 10 μM concentration
Procedure, shortened: as §3

α1β3 receptors [5] = target: T1, α1β3 receptors; settings: 10 μM concentration; cited from earlier work
α4β3δ receptors = α4β3δ receptors (Rattus norvegicus, UniProt P28471+P63079); assay: Two electrode voltage clamp in Xenopus oocytes, modulation of GABA EC3 current; type: cell-based
α4β3δ receptors, sequence (P28471 36-552): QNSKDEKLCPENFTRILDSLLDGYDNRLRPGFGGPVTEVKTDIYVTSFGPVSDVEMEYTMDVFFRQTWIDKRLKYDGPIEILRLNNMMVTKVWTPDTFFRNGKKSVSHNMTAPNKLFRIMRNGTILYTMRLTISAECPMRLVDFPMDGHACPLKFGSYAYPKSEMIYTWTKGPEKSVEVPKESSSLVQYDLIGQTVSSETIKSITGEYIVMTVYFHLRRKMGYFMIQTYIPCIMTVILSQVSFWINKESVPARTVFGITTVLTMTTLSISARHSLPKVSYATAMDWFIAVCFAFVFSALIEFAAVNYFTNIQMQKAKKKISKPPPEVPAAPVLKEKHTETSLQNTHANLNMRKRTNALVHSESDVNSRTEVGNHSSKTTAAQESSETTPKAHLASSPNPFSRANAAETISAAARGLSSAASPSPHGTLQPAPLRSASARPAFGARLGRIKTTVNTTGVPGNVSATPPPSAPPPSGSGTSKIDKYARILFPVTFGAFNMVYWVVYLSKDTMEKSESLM
α4β3δ receptors, sequence (P63079 26-473): as the sequence (P63079 26-473) above
α4β3δ receptors, sequence (P18506 17-449 partner limits assumed): as the sequence (P18506 17-449 partner limits assumed) above
Procedure, shortened: as §2

α6β3δ receptors = α6β3δ receptors (Rattus norvegicus, UniProt P30191+P63079); assay: as above; type: cell-based; settings: 10 μM concentration
Procedure, shortened: as §2

α3β3 receptors = α3β3 receptors (Rattus norvegicus, UniProt P20236+P63079); assay: Two electrode voltage clamp in Xenopus oocytes, modulation of GABA EC3 current; type: cell-based; settings: 10 μM concentration
Procedure, shortened: as §1

α5β3 receptors = α5β3 receptors (Rattus norvegicus, UniProt P19969+P63079); assay: as above; type: cell-based; settings: 10 μM
Procedure, shortened: as §1

α2β3 receptors = α2β3 receptors (Rattus norvegicus, UniProt P23576+P63079); assay: as above; type: cell-based; settings: 10 μM concentration
Procedure, shortened: as §1

[6] = target: benzodiazepine binding site of α1β3γ2 receptors; settings: read-out: IC50 of [3H]Ro15-1788 binding; cited from earlier work
α1β1δ receptors = α1β1δ receptors (Rattus norvegicus, UniProt P15431+P62813); assay: Two electrode voltage clamp in Xenopus oocytes, modulation of GABA EC3 current; type: cell-based
Procedure, shortened: as §2

α1S204Cβ3δ receptors [7] = assay: Two electrode voltage clamp, steric hindrance; type: cell-based, rat; settings: 10 μM, MTSEA-biotin treated
α1S204Cβ3δ receptors [8] = target: α1S204Cβ3δ receptors (Rattus norvegicus, UniProt P62813+P63079, S231C); assay: Two electrode voltage clamp, steric hindrance; type: cell-based; settings: 10 μM, without MTSEA-biotin
α1β3γ2 receptors [9] = target: T2, α1β3γ2 receptors; settings: 10 μM concentration; cited from earlier work
α6β3γ2 receptors [10] = target: T3, α6β3γ2 receptors; settings: 10 μM concentration; cited from earlier work
α4β3γ2 receptors [11] = target: T4, α4β3γ2 receptors; settings: cited from earlier work
[12] = α1β3δ receptors, LAU 157 up to 30 μM (experiments not shown)

α1β3δ receptors, sequence (P62813 28-455): as the sequence (P62813 28-455) above
α1β3δ receptors, sequence (P63079 26-473): as the sequence (P63079 26-473) above
α1β3δ receptors, sequence (P18506 17-449 partner limits assumed): as the sequence (P18506 17-449 partner limits assumed) above

For `O=C(Nc1c(-c2cccs2)nc2ccccn12)c1ccc(Cl)cc1` [DS2, 4-Chloro-N-[2-(2-thienyl)imidazo[1,-2-a]pyridin-3-yl]benzamide, reference compound], the “stimulation to % of GABA EC3” value (α1β3δ receptors; α1β3δ receptors, 1 μM DS2 (experiments not shown)) was 400 % of GABA EC3 and the “enhancement of GABA-induced currents” value (αβδ receptors) was “dramatically enhanced”.

In the case of `NCCCC(=O)O` [GABA, gamma-aminobutyric acid, reference compound], the “maximal GABA-induced effect (current)” value (α1β3δ receptors; α1β3δ receptors, GABA alone) is reported as “about 1 μA”, the “GABA-induced current (maximal)” value (α1β3 receptors [1]; GABA alone) is reported as 8 μA and the “GABA-induced current (maximal)” value (α1β3γ2 receptors [2]) is reported as 16 μA.

In the case of `O=c1c2c[nH]c3ccc(Cl)cc3c-2nn1-c1ccc([N+](=O)[O-])cc1` [LAU 157, 8-chloro-2-(4-nitrophenyl)-2H-pyrazolo[4,3-c]quinolin-3(5H)-one], the “modulation of GABA EC3” value (α1β3δ receptors; α1β3δ receptors) is reported as “did not significantly modulate”, the “inhibition of the effects of 1 μM DS2” value (α1β3δ receptors; [12]) is reported as “did not inhibit” and the “inhibition of the effects of 3 μM tracazolate” value (α1β3δ receptors; [12]) is reported as “did not inhibit”. For the same compound, the “inhibition of the effect of 1 μM LAU 177” value (α1β3δ receptors; α1β3δ receptors, increasing concentrations of LAU 157) was “complete inhibition”, the “modulation of GABA EC3” value (α1β2δ receptors; α1β2δ receptors) was “did not significantly modulate” and the “inhibition of the effect of 1 μM LAU 177” value (α1β2δ receptors; α1β2δ receptors, increasing concentrations of LAU 157) was “complete inhibition”. For the same compound, the “modulation of GABA EC3” value (α1β3 receptors [1]) was “did not significantly modulate” and the “inhibition of the effect of 1 μM LAU 177” value (α1β3 receptors [1]; increasing concentrations of LAU 157) was “complete inhibition”.

With `COc1ccc2[nH]cc3c(=O)n(-c4ccc(C#N)cc4)nc-3c2c1` [LAU 177, 4-(8-methoxy-3-oxo-3,5-dihydro-2H-pyrazolo[4,3-c]quinolin-2-yl)benzonitrile] the “stimulation of GABA EC3 after incubation with MTSEA biotin” value (α1β3Q64Cδ receptors; MTSEA-biotin treated) was 1754 ± 568%, the “stimulation of GABA EC3” value (α1β3Q64Cδ receptors; without MTSEA-biotin) was 6941 ± 1268% and the “current enhancement in the presence of MTSEA-biotin” value (α1S204Cβ3Q64C receptors; MTSEA-biotin treated) was “drastically reduced”. For the same compound, the “enhancement of GABA-induced currents compared with α1β3 receptors” value (α1S204Cβ3Q64C receptors; without MTSEA-biotin) was “to a similar extent with a comparable potency”, the “stimulation of GABA EC3” value (α6β3γ2 receptors [3]) was 1622 ± 87% and the “stimulation of GABA EC3” value (α4β3γ2 receptors [4]) was 981 ± 52%. The “stimulation to % of GABA EC3” value (α1β3 receptors [5]) was 1063 ± 128 % of GABA EC3, the “stimulation of GABA EC3” value (α4β3δ receptors; α4β3δ receptors (printed δ4β3δ), 10 μM concentration) was 1365 ± 117% and the EC50 (α1β3δ receptors) was 1 µM. The “enhancement of the conductance induced by maximal GABA concentrations” value (α1β3δ receptors; α1β3δ receptors, 10 μM LAU 177) was “about 12 times”, the “change of GABA EC50 by the modulator” value (α1β3δ receptors; α1β3δ receptors, 10 μM LAU 177, paired Student's t test p>0.05) was “no significant change” and the “stimulation of GABA EC3” value (α1β3δ receptors; α1β3δ receptors) was 3285 ± 257%. The “GABA-induced current in the presence of LAU 177” value (α1β3δ receptors; α1β3δ receptors, 1 mM GABA, 10 μM LAU 177) was 13 μA, the “stimulation of GABA EC3” value (α6β3δ receptors) was 1639 ± 244% and the “stimulation of GABA EC3” value (α3β3 receptors) was 913 ± 178 % of GABA EC3. The “enhancement of the GABA-induced current” value (α5β3 receptors) was “about 528 ± 103 % GABA”, the “stimulation of GABA EC3” value (α2β3 receptors) was 981 ± 20 % of GABA EC3 and the EC50 (α1β2δ receptors) was over 10.7 µM. The “stimulation of GABA EC3” value (α1β2δ receptors; α1β2δ receptors, 10 μM concentration) was 2843 ± 396%, the IC50 [6] was 0.00075 ± 0.00081 µM and the “enhancement of GABA-induced currents, up to % of GABA EC3” value (α1β3 receptors [1]; concentration dependent, maximum) was 1152 ± 145 % of GABA EC3. The “efficacy compared to α1β2,3δ receptors” value (α1β1δ receptors) was “drastically reduced”, the “stimulation of GABA EC3 after incubation with MTSEA biotin” value (α1S204Cβ3δ receptors [7]) was 1884 ± 311% and the “stimulation of GABA EC3” value (α1S204Cβ3δ receptors [8]) was 5278 ± 1008%.

For `COc1ccc(-n2nc3c4cc(Cl)ccc4[nH]cc-3c2=O)cc1` [PZ-II-028, 8-chloro-2-(4-methoxyphenyl)-2H-pyrazolo[4,3-c]quinolin-3(5H)-one, reference compound], the “modulation of GABA-induced currents” value (α4β3δ receptors; α4β3δ receptors, concentration not given) was 425 ± 26%, the “stimulation of GABA EC3” value (α1β3δ receptors; α1β3δ receptors) was 1186 ± 89% and the “stimulation of GABA EC3” value (α6β3δ receptors) was 1152 ± 106%. For the same compound, the “stimulation of GABA-induced currents” value (α1β3γ2 receptors [9]) was 939 ± 64, the “stimulation of GABA-induced current” value (α6β3γ2 receptors [10]) was 1871 ± 28% and the “modulation of GABA-induced currents” value (α4β3γ2 receptors [11]) was 226 ± 14%.

In the case of `CCCCNc1c(C(=O)OCC)c(C)nc2c1cnn2CC` [tracazolate, 4-(butylamino)-1-ethyl-6-methyl-1H-pyrazolo[3,4-b]pyridine-5-carboxylate, reference compound], the “stimulation to % of GABA EC3” value (α1β3δ receptors; α1β3δ receptors, 3 μM tracazolate (experiments not shown)) is reported as 900 % of GABA EC3.
